Sampled rows, rich in hits. Any-hit rate of the full collection: about 3.5%.
ERa SRC1 inh: ERα–SRC-1 coactivator interaction inhibitors, primary screen, biochemical, TR-FRET, ERα LBD, estradiol-bound | Estrogen receptor (Homo sapiens), P03372 | TR-FRET ER-alpha LBD / SRC-1 peptide | inhibition, % at 25.6 µM | hit rate 1.7% among 86,000 | AID 629, 2007; in the data active = inhibition above about 50%;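 also: 0% = receptor plus peptide control and 100% = peptide only without receptor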
Target sequence (P03372 whole entry, looked up, the tested form may be a part): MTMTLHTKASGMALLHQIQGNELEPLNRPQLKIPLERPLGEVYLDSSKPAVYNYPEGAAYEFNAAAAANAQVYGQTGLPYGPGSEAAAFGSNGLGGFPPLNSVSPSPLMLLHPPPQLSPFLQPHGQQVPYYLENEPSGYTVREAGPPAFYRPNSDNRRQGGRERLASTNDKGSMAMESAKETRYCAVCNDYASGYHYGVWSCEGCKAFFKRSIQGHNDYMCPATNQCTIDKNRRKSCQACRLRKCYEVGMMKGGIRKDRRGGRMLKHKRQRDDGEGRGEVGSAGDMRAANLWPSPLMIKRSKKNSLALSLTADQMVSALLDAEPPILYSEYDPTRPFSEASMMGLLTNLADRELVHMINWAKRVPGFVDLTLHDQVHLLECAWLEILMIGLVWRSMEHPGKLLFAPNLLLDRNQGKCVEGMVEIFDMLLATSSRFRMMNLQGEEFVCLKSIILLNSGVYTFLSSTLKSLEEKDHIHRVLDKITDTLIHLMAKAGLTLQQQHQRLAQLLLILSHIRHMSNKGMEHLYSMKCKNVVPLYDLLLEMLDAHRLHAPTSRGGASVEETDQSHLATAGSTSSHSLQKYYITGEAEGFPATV
ERa coact pot: enhancers of ERα–SRC-1 coactivator binding, primary screen, biochemical, TR-FRET, ERα LBD, low estradiol; Estrogen receptor (Homo sapiens), P03372; TR-FRET ERalpha-LBD/SRC-Cy5 coactivator binding, 2 h; 100 = basal binding, no effect; coactivator binding (% of control), % at 25.6 µM; hit rate 1.3% among 86,000; in the data active = activity above about 200%;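 also: binding measured in presence of low estradiol as agonist stimulus; 0% = peptide alone without receptor and 100% = receptor with peptide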
HIV Rev-RRE inh: HIV-1 Rev-RRE binding inhibitors, primary screen, biochemical, FRET, protein-RNA interaction. P05866. Rev peptide-RRE RNA binding. inhibition, % at 8 µM. hit rate 0.79% among 97,000. AID 704, 2007;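 active = inhibition above the screen-wide mean plus 3 SD, cut at about 35% in these data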;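 also: 0% = median DMSO wells and 100% = median Neomycin B control wells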
Target sequence (P05866 whole entry, looked up): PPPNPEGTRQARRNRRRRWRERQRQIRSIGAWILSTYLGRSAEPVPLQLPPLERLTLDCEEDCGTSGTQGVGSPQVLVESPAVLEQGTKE
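Material: labelled RRE RNA duplex and labelled Rev peptide / Buffer or medium: HEPES pH 7.5 salt buffer with EDTA / Compound dosing: single point, 8 µM final nominal compound concentration / Benchmarks: DMSO low control, neomycin B high control / Timing: 5 min preincubation and 15 min binding, 25 °C / Technique: FRET fluorescence readout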
ERb SRC1 inh: inhibitors of ERβ-SRC1 coactivator interaction, primary screen, biochemical, TR-FRET, ERβ LBD, SRC-1 peptide; inhibition, % at 25.6 µM; hit rate 1.3% among 86,000; Estrogen receptor beta (Homo sapiens), Q92731; TR-FRET ER-beta LBD / SRC1-Cy5 peptide binding; receptor agonist-loaded with 1 µM estradiol;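 active = compounds whose percent inhibition of the receptor-coactivator binding signal exceeds about 50% in the single-dose screen, limit read from the data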;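 also: 0% = receptor plus peptide wells without compound and 100% = peptide-only wells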
sEH inhibitor: soluble epoxide hydrolase inhibitors, primary screen, biochemical, human sEH; Bifunctional epoxide hydrolase 2 (Homo sapiens), P34913; recombinant human sEH enzymatic activity assay; inhibition, % at 2 µM; hit rate 0.34% among 91,000; in the data active = inhibition above about 80%
sEH activator: soluble epoxide hydrolase activators, primary screen, biochemical, human sEH | purified human sEH enzymatic activity, activator screen | AID 717, 2007 | Bifunctional epoxide hydrolase 2 (Homo sapiens), P34913 | hit rate 0.04% among 91,000 | activation, % at 2 µM; in the data active = activation above about 37%
An asterisk follows results filed as active; . = no result given; [ ] = another dose, or the depositor's remark.

SMILES	ERa SRC1 inh	ERa coact pot	HIV Rev-RRE inh	ERb SRC1 inh	sEH inhibitor	sEH activator
O=C1c2ccccc2C(=O)c2c1oc(C(F)(F)F)c2C(=O)c1ccccc1	-1.8	131.1	15.6	-3.7	3.9	-4.4
C/C(=N/OC(=O)c1c(F)cccc1F)c1nccs1	.	.	2.3	.	-39.5	39.0*
CCn1c(SCC(=O)Nc2ccc3c(c2)oc2ccccc23)nnc1-c1ccc(N)cc1	74.4*	66.9	-1.3	50.1*[fluorescence artefact?]	6.5	-8.2
COc1cc2[nH]cc(C(=O)NCc3cccs3)c(=O)c2cc1OC	-6.2	112.8	0.5	-5.6	5.6	-4.5
Cc1oc2c(c1C(=O)Nc1ccc(C(=O)O)cc1)CCCC2	-2.0	92.3	1.9	-4.4	3.5	-5.7
COc1cc(OC)cc(C(=O)N2CCN(S(C)(=O)=O)CC2)c1	-3.6	103.0	3.4	19.0	4.3	-4.2
CCC(C)C(NC(=O)c1ccccc1NC(=O)c1ccc(OC)cc1)C(=O)NCc1ccco1 (configuration not stated)	67.5*[fluorescence artefact?]	64.7	-1.7	39.9	-11.2	10.8
CC(=O)c1cccc(NC(=O)CSc2nnc(-c3ccc(S(=O)(=O)N4CCCC4)cc3)o2)c1	-20.9	261.3*	3.4	-7.6	-1.8	3.2
O=C1c2ccccc2C(=O)C1Cc1cccc2ccccc12	3.6	86.2	6.0	6.1	4.0	-3.9
O=C1CCCC2=C1C(c1ccsc1)CC(=O)N2c1nnc(SCc2ccccc2)s1 (configuration not stated)	.	.	9.1	.	.	.
Cn1cccc1/C=N/n1cnnc1	0.9	123.2	6.2	-3.3	.	.
Cn1c(-c2sc(=S)n(-c3ccccc3)c2N)nc2ccccc21	-5.2	111.7	4.5	-2.6	.	.
COc1ccc(NC(=O)c2noc3c2CCC3)cc1	86.4*[fluorescence artefact?]	43.5	-5.2	90.0*[fluorescence artefact?]	-0.8	-1.4
Cc1cccc(NC(c2ccc(O)cc2)c2ccc3ccc(C)nc3c2O)n1 (configuration not stated)	49.1	320.4*[fluorescence artefact?]	8.3	49.9	-2.8	1.9
COc1cccc(/C=C2/CN(C)CC3=C2OC(N)=C(C#N)C3c2cccc(OC)c2)c1 (configuration not stated)	-13.4	117.0	54.5*	-6.6	6.3	-3.2
CC1=NNC(=O)C1CCC(=O)N/N=C\c1ccccc1[N+](=O)[O-] (configuration not stated)	.	.	7.4	.	5.5	-3.8
Cc1cc(CSc2ccccc2)ccc1NC(=O)c1cccc([N+](=O)[O-])c1	.	.	6.7	.	13.2	-12.8
O=C(Nc1ccc2oc(-c3ccccc3Cl)nc2c1)c1ncn[nH]1	66.5*[fluorescence artefact?]	224.1*[fluorescence artefact?]	-0.1	50.0*[fluorescence artefact?]	-3.5	3.0
CCCCn1nnnc1NCc1ccc(N(CC)CC)cc1	-13.7	90.6	4.7	-8.6	-22.2	20.7
O=C(COC(=O)c1ccccc1Nc1ccccc1)NCc1ccco1	-9.0	102.9	4.8	-1.8	17.6	-17.0
CCOC(=O)Cc1csc(NC(=O)CSc2ncnc3c2cnn3-c2ccc(OC)cc2)n1	6.2	104.0	4.9	4.0	0.0	1.0
Cc1oc(-c2ccc(Cl)cc2)cc1-c1nn2c(-c3ccoc3C)nnc2s1	78.9*	58.6	4.4	63.7*[fluorescence artefact?]	-2.7	5.1
CCn1c(C)cc(/C=C2\SC(=O)N(CC(=O)Nc3ccc(C)c(C)c3)C2=O)c1C	.	.	3.6	.	5.7	-5.0
FC(F)(F)c1cccc(CNc2ncccc2-c2nc3cc(Cl)ccc3o2)c1	.	.	15.0	.	-6.7	7.0
N#Cc1c(N)nc(SC2CCCCC2=O)c(C#N)c1-c1ccco1 (configuration not stated)	3.7	216.8*[fluorescence artefact?]	-0.2	-8.3	.	.
SMILES	ERa SRC1 inh	ERa coact pot	HIV Rev-RRE inh	ERb SRC1 inh	sEH inhibitor	sEH activator
CCn1c2ccccc2c2cc(N)ccc21	-2.3	123.9	57.1*	10.2	-10.5	11.3
Cc1ccc2c(c1)c1cccc3c1n2CCN3CCC(N)=O	10.6	71.8	15.0	60.2*[fluorescence artefact?]	3.3	-4.5
Cc1ccc(-c2nn(CC(=O)NC(C)c3ccccc3)c(=O)c3ccccc23)cc1 (configuration not stated)	27.0	207.5*[fluorescence artefact?]	2.5	1.4	-17.4	18.0
COc1ccc(C(=O)NCCSCc2ccccc2C)cc1	.	.	6.3	.	28.5	-29.6
CC(=O)c1cc(NC(=O)c2cccc(C(F)(F)F)c2)c(=O)oc1/C=C/N(C)C	.	.	127.0*[fluorescence artefact?]	.	-1.5	4.4
O=C(CSc1oc(-c2ccccc2)nc1S(=O)(=O)c1ccc(F)cc1)NCC1CCCO1 (configuration not stated)	19.9	147.8	4.2	7.1	10.4	-10.9
CC(=O)c1cccc(NC(=O)NC(C)C2CCCO2)c1 (configuration not stated)	-0.1	111.3	3.6	-11.6	3.8	-4.5
COC(=O)CCN(C(=O)c1ccc2c(c1)OCO2)c1ccccn1	-7.2	108.7	3.5	-12.1	12.2	-9.9
COC(=O)C1OC2(OC1C(=O)OC)c1ccccc1-c1ccccc12 (configuration not stated)	0.7	116.9	8.9	2.8	-10.2	10.1
O=C(NCc1ccc2c(c1)OCO2)C1CCN(c2ccc(S(=O)(=O)N3CCCC3)cc2)CC1	.	.	10.0	.	86.1*	-86.1
O=C(CCc1ccc(S(=O)(=O)NCc2ccccc2)cc1)NCc1ccc2c(c1)OCO2	-3.6	98.7	8.7	-3.5	57.2	-57.5
Cc1csc(C(C#N)C(=O)c2ccncc2)n1 (configuration not stated)	31.9	65.0	.	62.6*	.	.
Cc1cc(=O)oc(C)c1C(=O)Nc1ccc2ncccc2c1	-6.4	103.4	125.5*[fluorescence artefact?]	-0.5	2.6	-3.1
O=C(Nc1ccc(S(=O)(=O)Nc2cnc3ccccc3n2)cc1)c1ccc(Br)o1	10.5	96.3	0.9	8.8	3.2	-1.2
COCCCn1c(SCC(=O)Nc2ccc(NC(=O)c3ccco3)c(OC)c2)nc2ccccc2c1=O	44.0	213.0*[fluorescence artefact?]	-4.6	45.7	17.9	-17.9
Cc1ccc2nc(-c3ccc(NC(=O)c4ccco4)cc3)[nH]c2c1	59.1*[fluorescence artefact?]	175.7	16.7	36.3	1.3	-1.4
O=C(NCc1ccco1)c1ccc(Cn2c(=O)c3ccccc3n(Cc3cccc(Cl)c3)c2=O)cc1	66.6*[fluorescence artefact?]	61.3	0.4	50.0	15.1	-17.5
Cc1ccc(/C=c2\sc3nc(-c4ccccc4Br)nn3c2=O)o1	84.8*[fluorescence artefact?]	59.6	2.4	65.6*	11.8	-9.9
Cc1ccc(NS(=O)(=O)c2ccc(CCC(=O)O)cc2)cc1	2.3	115.2	.	2.4	.	.
COC(=O)CCC/C=C1/SCC(NC(=O)c2ccccc2)C1O (configuration not stated)	16.7	212.8*	-4.9	2.8	9.3	-5.4

Bioassay records as filed in PubChem BioAssay.
